Active and inactive are the calls of the source. The rule behind the calls is not given here.
Tests used:
[1] = Intrinsic clearance in Sprague-Dawley rat hepatocytes assessed per million cells at 5 uM incubated for 3 hrs by LC-MS analysis; type: ADME, cell-based, Hepatocyte; conditions: read-out: CLH
Outline: (§1)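 Cryopreserved primary hepatocytes in suspension from CD-1 mouse, Sprague-Dawley rat, Beagle dog and human. Compound at 5 μM final (from 10 mM DMSO stock). Samples taken at 0, 15, 60, 90 and 180 min and quenched with ACN plus internal standard. Parent quantified by LC-MS. Hepatocyte-free medium incubations served as negative control; 7-ethoxycoumarin as positive control. Duplicate; CLint per 10^6 cells and t1/2.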

[2] = Intrinsic clearance in human hepatocytes assessed per million cells at 5 uM incubated for 3 hrs by LC-MS analysis; type: ADME, cell-based, Hepatocyte; conditions: read-out: CLH; outline: as §1
[3] = AUC (0 to 8 hrs) in male Sprague-Dawley rat brain at 5 mg/kg, po; type: ADME, organism-based; design: time < 8 hr, route oral, dose 5 mg/kg; conditions: in vivo
Outline: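 Male Sprague Dawley rats, single oral dose of 5 mg/kg. Plasma and brain concentrations measured over 8 h, n = 3, mean ± SEM; AUC0−8 computed from the time course.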

Rattus norvegicus [4] = assay: In vivo inhibition of PI3Kalpha Sprague-Dawley rat assessed as increase in plasma glucose concentration at 5 mg/kg, po measured after 8 hrs by glucoseoxidase-peroxide coupled colorimetric assay; type: functional, organism-based
Outline: (§2)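 Male Sprague Dawley rats dosed orally at 5 mg/kg; plasma insulin and glucose followed over time against vehicle, n = 3, mean ± SEM.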

Rattus norvegicus [5] = assay: In vivo inhibition of PI3Kalpha Sprague-Dawley rat assessed as increase in plasma insulin concentration at 5 mg/kg, po measured after 8 hrs by ELISA; type: functional, organism-based; outline: as §2
[6] = Cmax in C57BL/6J mouse plasma at 10 mg/kg, po administered as single dose by mass spectrometry based UHPLC analysis; type: ADME, organism-based; design: route oral, dose 10 mg/kg
Outline: (§3)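 Female C57BL/6J mice, one oral dose of 10 mg/kg in 20% Captisol; plasma and brain levels over time, n = 3 per time point (mean).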

[7] = Tmax in C57BL/6J mouse plasma at 10 mg/kg, po administered as single dose by mass spectrometry based UHPLC analysis; type: ADME, organism-based
Outline: (§4)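 Female C57BL/6J mice dosed orally at 10 mg/kg in 20% Captisol, either once or once daily for 4 days with sampling after the last dose on day 4. Plasma and brain concentrations followed over time. Tmax taken from at least 3 time points.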

[8] = Elimination half life in C57BL/6J mouse plasma at 10 mg/kg, po administered as single dose by mass spectrometry based UHPLC analysis; type: ADME, organism-based; conditions: read-out: beta t1/2 (converted); outline: as §3
[9] = AUC (0 to 8 hrs) in C57BL/6J mouse plasma at 10 mg/kg, po administered as single dose by mass spectrometry based UHPLC analysis; type: ADME, organism-based; design: time < 8 hr, route oral, dose 10 mg/kg; outline: as §3
[10] = Clearance in C57BL/6J mouse plasma at 10 mg/kg, po administered as single dose by mass spectrometry based UHPLC analysis; type: ADME, organism-based; outline: as §3
[11] = Cmax in C57BL/6J mouse plasma at 10 mg/kg, po administered once a day for 4 consecutive days by mass spectrometry based UHPLC analysis; type: ADME, organism-based; design: route oral, dose 10 mg/kg, time 4 day
Outline: (§5)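 Female C57BL/6J mice given 10 mg/kg p.o. in 20% Captisol once daily for 4 consecutive days. Plasma and brain sampled after the final dose on day 4, n = 3 per time point.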

[12] = Tmax in C57BL/6J mouse plasma at 10 mg/kg, po administered once a day for 4 consecutive days by mass spectrometry based UHPLC analysis; type: ADME, organism-based; conditions: time 4 day; outline: as §4
[13] = AUC (0 to 8 hrs) in C57BL/6J mouse plasma at 10 mg/kg, po administered once a day for 4 consecutive days by mass spectrometry based UHPLC analysis; type: ADME, organism-based; design: route oral, time 4 day, dose 10 mg/kg; outline: as §5
[14] = Clearance in C57BL/6J mouse plasma at 10 mg/kg, po administered once a day for 4 consecutive days by mass spectrometry based UHPLC analysis; type: ADME, organism-based; conditions: time 4 day; outline: as §5
[15] = Elimination half life in C57BL/6J mouse brain at 10 mg/kg, po administered as single dose by mass spectrometry based UHPLC analysis; type: ADME, organism-based; conditions: read-out: beta t1/2 (converted); outline: as §3
[16] = Tmax in C57BL/6J mouse brain at 10 mg/kg, po administered once a day for 4 consecutive days by mass spectrometry based UHPLC analysis; type: ADME, organism-based; conditions: time 4 day; outline: as §4
[17] = Tmax in C57BL/6J mouse brain at 25 mg/kg, po administered as single dose by mass spectrometry based UHPLC analysis; type: ADME, organism-based
Outline: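 Female C57BL/6J mice given a single oral dose of 25 mg/kg. Plasma and brain levels followed over time (n = 3 per time point, mean). Tmax is the time of maximal concentration.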

Mus musculus [18] = assay: In vivo inhibition of mTORC1 signalling in C57BL/6J mouse brain assessed as reduction in RPS6 phosphorylation at S235/236 residue at 25 mg/kg, po incubated for 30 mins by Western blot analysis; type: functional, organism-based
Outline: (§6)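 Female C57BL/6J mice dosed at 25 mg/kg p.o.; cortex collected 30 min later and lysed. Equal protein run on SDS-PAGE and western blotted for pS6(Ser235/236), pPKB(Ser473) and α-tubulin, detected by HRP secondary antibodies and ECL. Signal expressed as % of control cortex, n = 3, mean ± SEM, unpaired t-test.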

Mus musculus [19] = assay: In vivo inhibition of mTORC2 signalling pathway in C57BL/6J mouse assessed as reduction in PKB/Akt phosphorylation at Ser473 in brain at 25 mg/kg, po incubated for 30 mins by Western blot analysis; type: functional, organism-based; outline: as §6
Mus musculus [20] = assay: In vivo inhibition of mTORC1 signalling in C57BL/6J mouse assessed as reduction in RPS6 phosphorylation at S235/236 residue in brain at 25 mg/kg, po measured after 0.5 to 2 hrs by Western blot analysis; type: functional, organism-based; conditions: time 0.5-2 hrs
Outline: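 Time course in female C57BL/6J mice after 25 mg/kg p.o.: cortex taken at set time points and western blotted for pS6 and pPKB. Signals quantified against α-tubulin as % of control cortex; n = 3 per time point and n = 9 controls. Brain compound level measured in the same mice.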

[21] = Toxicity in Balb/c nude mouse assessed as change in body weight at 100 mg/kg, po administered once daily for 14 days measured for 7 days starting from post last dose; type: organism-based; conditions: in vivo, 504 h, time 21 day
[22] = Toxicity in Tsc1-GFAP knockout Balb/c mouse assessed as change in body weight at 10 to 50 mg/kg, po administered as single dose; type: organism-based; conditions: in vivo, dose 10-50 mg/kg
Mus musculus [23] = assay: Protection against Tsc1-GFAP knockout induced mortality in Balb/c mouse assessed as increase in survival rate administered orally twice a day measured post last dose; type: functional, organism-based
Outline: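 Tsc1GFAPCKO mice (Tsc1 conditionally inactivated mainly in glia). Oral dosing from P21 at 10, 25, 50 mg/kg qd or 50 mg/kg bid, n = 7–10 per group. Controls were vehicle and a comparator at 10 mg/kg. Body weight tracked. Survival followed from P21 to death or censoring at P90, compared by log-rank test.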

[24] = Toxicity in Tsc1-GFAP knockout Balb/c mouse assessed as change in body weight at 50 mg/kg, po bid; type: organism-based; conditions: in vivo
Outline: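 Tsc1GFAPCKO mice dosed orally from P21 at 10, 25, 50 mg/kg or 50 mg/kg bid. Body weight tracked during the survival study; mean ± SEM.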

- hepatocyte CLint at 5 µM [1]: 5.3 µL/min/1e6 cells
- hepatocyte CLint at 5 µM [2]: 5.3 µL/min/1e6 cells
- AUC [3]: 3689 ng·h/g
- Cmax [6]: 1100 ng/mL
- Tmax [7]: 30 min
- half-life [8]: 180 min
- AUC(0-t) at 8 h [9]: 2940 ng·h/mL
- CL/F [10]: 56.6 mL/min/kg
- Cmax [11]: 947 ng/mL
- Tmax [12]: 30 min
- AUC at 96 h [13]: 2370 ng·h/mL
- CL/F [14]: 64.9 mL/min/kg
- half-life [15]: 174 min
- Tmax [16]: 30 min
- Tmax [17]: 30 min
Structure (SMILES): C[C@@H]1COCCN1c1nc(-c2cnc(N)cc2C(F)F)nc(N2[C@H](C)COC[C@@H]2C)n1
- inhibition (Rattus norvegicus [4]): inactive
- inhibition (Rattus norvegicus [5]): inactive
- inhibition (Mus musculus [18]): Active
- inhibition (Mus musculus [19]): Active
- inhibition (Mus musculus [20]): Active
- Activity [21]: Non-Toxic
- Activity [22]: Non-Toxic
- Activity (Mus musculus [23]): Dose-dependent effect
- Activity [24]: Non-Toxic

Reference: ChEMBL document CHEMBL4715860 (J Med Chem, 2020)
